# Calls of active or inactive are those of the source. The calls are words filed in the database; no cut-off is given here.
# Experiments:
# Staphylococcus aureus [1] = assay: Antibacterial activity against methicillin-resistant Staphylococcus aureus isolate OC8525 harboring wild type quinolone resistance-determining region assessed as >= 4 fold increase in bactericidal activity by broth microdilution method in presence of 20 ug/ml reserpine; format: functional, organism-based
# Staphylococcus aureus [2] = assay: Antibacterial activity against methicillin-resistant Staphylococcus aureus isolate OC11696 assessed as >= 4 fold increase in bactericidal activity by broth microdilution method in presence of 20 ug/ml reserpine; format: functional, organism-based
# Staphylococcus aureus [3] = assay: Antibacterial activity against methicillin-resistant Staphylococcus aureus isolate OC12501 assessed as >= 4 fold increase in bactericidal activity by broth microdilution method in presence of 20 ug/ml reserpine; format: functional, organism-based
# Staphylococcus aureus [4] = assay: Antibacterial activity against methicillin-resistant Staphylococcus aureus isolate OC8530 harboring gyrA S84L and parC I143V mutant gene assessed as >= 4 fold increase in bactericidal activity by broth microdilution method in presence of 20 ug/ml reserpine; format: functional, organism-based
# Staphylococcus aureus [5] = assay: Antibacterial activity against methicillin-resistant Staphylococcus aureus isolate OC4222 harboring gyrA S84L and parC S80F mutant gene assessed as >= 4 fold increase in bactericidal activity by broth microdilution method in presence of 20 ug/ml reserpine; format: functional, organism-based
# Staphylococcus aureus [6] = assay: Antibacterial activity against methicillin-resistant Staphylococcus aureus isolate OC17042 harboring gyrA S84L/G106D, parC S80F and parE D732N mutant gene assessed as >= 4 fold increase in bactericidal activity by broth microdilution method in presence of 20 ug/ml reserpine; format: functional, organism-based
# Staphylococcus aureus [7] = assay: Antibacterial activity against methicillin-resistant Staphylococcus aureus isolate OC11521 harboring gyrA S84L/S85P, parC E84G mutant gene assessed as >= 4 fold increase in bactericidal activity by broth microdilution method in presence of 20 ug/ml reserpine; format: functional, organism-based
# Streptococcus pneumoniae [8] = assay: Antibacterial activity against ciprofloxacin-resistant Streptococcus pneumoniae by broth microdilution method; format: functional
# Procedure, shortened: (§1)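 CLSI M07-A7 broth microdilution MIC. Medium was cation-adjusted Mueller-Hinton broth. For S. pneumoniae it was Mueller-Hinton supplemented with 5% lysed horse blood. CLSI quality-control strains were included as appropriate.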
# Staphylococcus aureus [9] = assay: Antibacterial activity against Staphylococcus aureus […] by broth microdilution method; format: functional; procedure, shortened: as §1
# Staphylococcus aureus [10] = assay: Antibacterial activity against methicillin-resistant Staphylococcus aureus by broth microdilution method; format: functional; procedure, shortened: as §1
# Staphylococcus aureus [11] = assay: Antibacterial activity against methicillin-, ciprofloxacin-resistant Staphylococcus aureus by broth microdilution method; format: functional; procedure, shortened: as §1
# [12] = tested on: Staphylococcus epidermidis; assay: Antibacterial activity against methicillin-susceptible Staphylococcus epidermidis by broth microdilution method; format: functional
# [13] = tested on: Staphylococcus epidermidis; assay: Antibacterial activity against methicillin-resistant Staphylococcus epidermidis by broth microdilution method; format: functional
# [14] = tested on: Staphylococcus epidermidis; assay: Antibacterial activity against methicillin-, ciprofloxacin-resistant Staphylococcus epidermidis by broth microdilution method; format: functional
# Streptococcus pyogenes = assay: Antibacterial activity against Streptococcus pyogenes by broth microdilution method; format: functional
# Procedure, shortened: (§2)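 MICs by CLSI M07-A7 broth microdilution in cation-adjusted Mueller-Hinton medium. For S. pneumoniae the medium was supplemented with 5% lysed horse blood. CLSI quality control strains were run alongside as appropriate.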
# Streptococcus agalactiae = assay: Antibacterial activity against Streptococcus agalactiae by broth microdilution method; format: functional; procedure, shortened: as §2
# [15] = Antibacterial activity against Streptococcus sp. group C by broth microdilution method; format: functional
# Procedure, shortened: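 MICs by broth microdilution following CLSI M07-A7 in cation-adjusted Mueller-Hinton medium, using isolates from the J&JPRD culture collection. CLSI quality control strains were included as appropriate.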
# Enterococcus faecalis = assay: Antibacterial activity against Enterococcus faecalis ATCC 29212 by broth microdilution method; format: functional; procedure, shortened: as §2
# Enterococcus faecium = assay: Antibacterial activity against Enterococcus faecium by broth microdilution method; format: functional; procedure, shortened: as §2
# Haemophilus influenzae = assay: Antibacterial activity against Haemophilus influenzae by broth microdilution method; format: functional; procedure, shortened: as §2
# Moraxella catarrhalis = assay: Antibacterial activity against Moraxella catarrhalis by broth microdilution method; format: functional; procedure, shortened: as §2
# Escherichia coli = assay: Antibacterial activity against ciprofloxacin-resistant Escherichia coli by broth microdilution method; format: functional; procedure, shortened: as §1
# Klebsiella aerogenes = assay: Antibacterial activity against Enterobacter aerogenes by broth microdilution method; format: functional; procedure, shortened: as §2
# Serratia marcescens = assay: Antibacterial activity against Serratia marcescens by broth microdilution method; format: functional; procedure, shortened: as §2
# Proteus mirabilis = assay: Antibacterial activity against Proteus mirabilis by broth microdilution method; format: functional; procedure, shortened: as §2
# Providencia stuartii = assay: Antibacterial activity against Providencia stuartii by broth microdilution method; format: functional; procedure, shortened: as §2
# Citrobacter freundii = assay: Antibacterial activity against Citrobacter freundii by broth microdilution method; format: functional; procedure, shortened: as §2
# Pseudomonas aeruginosa = assay: Antibacterial activity against Pseudomonas aeruginosa ATCC 27853 by broth microdilution method; format: functional; procedure, shortened: as §2
# Staphylococcus aureus [16] = assay: Antibacterial activity against methicillin-resistant Staphylococcus aureus isolate OC8532 harboring wild type quinolone resistance-determining region by agar dilution method; format: functional
# Procedure, shortened: (§3)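 CLSI agar dilution MIC on cation-adjusted Mueller-Hinton medium. These were the MIC values used for the resistance studies, and CLSI quality-control strains were included as appropriate.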
# Staphylococcus aureus [17] = assay: Antibacterial activity against methicillin-resistant Staphylococcus aureus isolate OC8525 harboring wild type quinolone resistance-determining region by agar dilution method; format: functional; procedure, shortened: as §3
# Staphylococcus aureus [18] = assay: Antibacterial activity against methicillin-resistant Staphylococcus aureus isolate OC11150 harboring gyrA S84L and parC S80Y mutant gene by agar dilution method; format: functional
# Procedure, shortened: (§4)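 MICs for the resistance-selection studies were determined by CLSI agar dilution on Mueller-Hinton medium. For S. pneumoniae the medium was supplemented with 5% lysed horse blood. For MRSA fluctuation-assay strains an arithmetic agar dilution scheme was used for a more precise MIC.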
# Staphylococcus aureus [19] = assay: Antibacterial activity against methicillin-resistant Staphylococcus aureus isolate OC15425 harboring gyrA S84L and parC S80F mutant gene by agar dilution method; format: functional; procedure, shortened: as §4
# Streptococcus pneumoniae [20] = assay: Antibacterial activity against Streptococcus pneumoniae ATCC 49619 by broth microdilution method; format: functional; procedure, shortened: as §2
# Enterobacter cloacae = assay: Antibacterial activity against Enterobacter cloacae by broth microdilution method; format: functional
# Klebsiella pneumoniae = assay: Antibacterial activity against Klebsiella pneumoniae by broth microdilution method; format: functional; procedure, shortened: as §2
# Staphylococcus aureus [21] = assay: Antibacterial activity against methicillin-susceptible Staphylococcus aureus by broth microdilution method; format: functional
compound,measurement,setting,value
CC[n+]1c(-c2ccccc2)c2cc(N)ccc2c2ccc(N)cc21,Activity,Staphylococcus aureus [1],Active
same,Activity,Staphylococcus aureus [2],Active
same,Activity,Staphylococcus aureus [3],Active
same,Activity,Staphylococcus aureus [4],Active
same,Activity,Staphylococcus aureus [5],Active
same,Activity,Staphylococcus aureus [6],Active
same,Activity,Staphylococcus aureus [7],Active
CCn1cc(C(=O)O)c(=O)c2cc(F)c(N3CCNCC3)cc21,Activity,Staphylococcus aureus [1],Active
same,Activity,Staphylococcus aureus [2],Active
same,Activity,Staphylococcus aureus [3],Active
same,Activity,Staphylococcus aureus [4],Active
same,Activity,Staphylococcus aureus [5],Active
same,Activity,Staphylococcus aureus [6],Active
same,Activity,Staphylococcus aureus [7],Active
O=C(O)c1cn(C2CC2)c2cc(N3CCNCC3)c(F)cc2c1=O [CIPROFLOXACIN],MIC50,Streptococcus pneumoniae [8],32 µg/mL
same,MIC90,Streptococcus pneumoniae [8],64 µg/mL
same,MIC50,Staphylococcus aureus [9],16 µg/mL
same,MIC90,Staphylococcus aureus [9],> 32 µg/mL
same,MIC50,Staphylococcus aureus [10],16 µg/mL
same,MIC90,Staphylococcus aureus [10],> 32 µg/mL
same,MIC50,Staphylococcus aureus [11],> 32 µg/mL
same,MIC90,Staphylococcus aureus [11],32 µg/mL
same,MIC50,[12],0.25 µg/mL
same,MIC90,[12],0.5 µg/mL
same,MIC50,[13],16 µg/mL
same,MIC90,[13],64 µg/mL
same,MIC50,[14],64 µg/mL
same,MIC90,[14],128 µg/mL
same,MIC50,Streptococcus pyogenes,0.5 µg/mL
same,MIC90,Streptococcus pyogenes,1 µg/mL
same,MIC50,Streptococcus agalactiae,1 µg/mL
same,MIC90,Streptococcus agalactiae,1 µg/mL
same,MIC50,[15],0.25 µg/mL
same,MIC90,[15],1 µg/mL
same,MIC50,Enterococcus faecalis,1 µg/mL
same,MIC90,Enterococcus faecalis,> 16 µg/mL
same,MIC50,Enterococcus faecium,4 µg/mL
same,MIC90,Enterococcus faecium,> 16 µg/mL
same,MIC,Haemophilus influenzae,8 ng/mL
same,MIC50,Haemophilus influenzae,8 ng/mL
same,MIC90,Haemophilus influenzae,0.015 µg/mL
same,MIC50,Moraxella catarrhalis,0.06 µg/mL
same,MIC90,Moraxella catarrhalis,0.06 µg/mL
same,MIC50,Escherichia coli,64 µg/mL
same,MIC90,Escherichia coli,256 µg/mL
same,MIC50,Klebsiella aerogenes,0.03 µg/mL
same,MIC90,Klebsiella aerogenes,0.03 µg/mL
same,MIC50,Serratia marcescens,0.12 µg/mL
same,MIC90,Serratia marcescens,0.25 µg/mL
same,MIC50,Proteus mirabilis,0.03 µg/mL
same,MIC90,Proteus mirabilis,0.06 µg/mL
same,MIC50,Providencia stuartii,32 µg/mL
same,MIC90,Providencia stuartii,64 µg/mL
same,MIC50,Citrobacter freundii,2 µg/mL
same,MIC90,Citrobacter freundii,> 4 µg/mL
same,MIC50,Pseudomonas aeruginosa,0.25 µg/mL
same,MIC90,Pseudomonas aeruginosa,0.5 µg/mL
same,MIC,Staphylococcus aureus [16],0.6 µg/mL
same,MIC,Staphylococcus aureus [17],3 µg/mL
same,MIC,Staphylococcus aureus [18],12 µg/mL
same,MIC,Staphylococcus aureus [19],12 µg/mL
CC[C@H]1OC(=O)[C@H](C)[C@@H](O[C@H]2C[C@@](C)(OC)[C@@H](O)[C@H](C)O2)[C@H](C)[C@@H](O[C@@H]2O[C@H](C)C[C@H](N(C)C)[C@H]2O)[C@](C)(O)C[C@@H](C)C(=O)[C@H](C)[C@@H](O)[C@]1(C)O [ERYTHROMYCIN],MIC50,Streptococcus pneumoniae [20],0.06 µg/mL
same,MIC90,Streptococcus pneumoniae [20],16 µg/mL
CO/N=C1\CN(c2nc3c(cc2F)c(=O)c(C(=O)O)cn3C2CC2)CC1CN (stereo not given) [GEMIFLOXACIN],MIC50,Streptococcus pneumoniae [20],0.03 µg/mL
same,MIC90,Streptococcus pneumoniae [20],0.5 µg/mL
same,MIC50,Haemophilus influenzae,≤ 4 ng/mL
same,MIC90,Haemophilus influenzae,0.008 µg/mL
same,MIC,Moraxella catarrhalis,≤ 0.015 µg/mL
same,MIC50,Moraxella catarrhalis,≤ 0.015 µg/mL
same,MIC90,Moraxella catarrhalis,≤ 0.015 µg/mL
same,MIC50,Escherichia coli,32 µg/mL
same,MIC90,Escherichia coli,64 µg/mL
same,MIC50,Serratia marcescens,0.25 µg/mL
same,MIC90,Serratia marcescens,0.5 µg/mL
same,MIC50,Proteus mirabilis,0.12 µg/mL
same,MIC90,Proteus mirabilis,0.25 µg/mL
same,MIC50,Citrobacter freundii,1 µg/mL
same,MIC90,Citrobacter freundii,> 4 µg/mL
C[C@H]1COc2c(N3CCN(C)CC3)c(F)cc3c(=O)c(C(=O)O)cn1c23.C[C@H]1COc2c(N3CCN(C)CC3)c(F)cc3c(=O)c(C(=O)O)cn1c23.O [LEVOFLOXACIN],MIC50,Streptococcus pneumoniae [8],16 µg/mL
same,MIC90,Streptococcus pneumoniae [8],64 µg/mL
same,MIC,[12],0.12 µg/mL
same,MIC50,[12],0.12 µg/mL
same,MIC90,[12],0.25 µg/mL
same,MIC50,[13],8 µg/mL
same,MIC90,[13],16 µg/mL
same,MIC50,[14],16 µg/mL
same,MIC90,[14],16 µg/mL
same,MIC50,Escherichia coli,16 µg/mL
same,MIC90,Escherichia coli,64 µg/mL
same,MIC50,Enterobacter cloacae,0.06 µg/mL
same,MIC90,Enterobacter cloacae,0.12 µg/mL
same,MIC50,Klebsiella aerogenes,0.06 µg/mL
same,MIC90,Klebsiella aerogenes,0.06 µg/mL
same,MIC50,Klebsiella pneumoniae,0.06 µg/mL
same,MIC90,Klebsiella pneumoniae,0.12 µg/mL
same,MIC50,Providencia stuartii,16 µg/mL
same,MIC90,Providencia stuartii,64 µg/mL
same,MIC,Pseudomonas aeruginosa,0.5 µg/mL
same,MIC50,Pseudomonas aeruginosa,0.5 µg/mL
same,MIC90,Pseudomonas aeruginosa,2 µg/mL
CC1(C)S[C@@H]2[C@H](NC(=O)Cc3ccccc3)C(=O)N2[C@H]1C(=O)O [PENICILLIN G],MIC50,Streptococcus pneumoniae [20],0.06 µg/mL
same,MIC90,Streptococcus pneumoniae [20],2 µg/mL
CN[C@H](CC(C)C)C(=O)N[C@H]1C(=O)N[C@@H](CC(N)=O)C(=O)N[C@H]2C(=O)N[C@H]3C(=O)N[C@H](C(=O)N[C@H](C(=O)O)c4cc(O)cc(O)c4-c4cc3ccc4O)[C@H](O)c3ccc(c(Cl)c3)Oc3cc2cc(c3O[C@@H]2O[C@H](CO)[C@@H](O)[C@H](O)[C@H]2O[C@H]2C[C@](C)(N)[C@H](O)[C@H](C)O2)Oc2ccc(cc2Cl)[C@H]1O [VANCOMYCIN],MIC50,Staphylococcus aureus [9],1 µg/mL
same,MIC90,Staphylococcus aureus [9],1 µg/mL
same,MIC50,Staphylococcus aureus [21],1 µg/mL
same,MIC90,Staphylococcus aureus [21],2 µg/mL
same,MIC50,Staphylococcus aureus [10],1 µg/mL
same,MIC90,Staphylococcus aureus [10],1 µg/mL
same,MIC50,Staphylococcus aureus [11],1 µg/mL
same,MIC90,Staphylococcus aureus [11],1 µg/mL
same,MIC50,[12],2 µg/mL
same,MIC90,[12],2 µg/mL
same,MIC50,[13],2 µg/mL
same,MIC90,[13],2 µg/mL
same,MIC50,[14],2 µg/mL
same,MIC90,[14],2 µg/mL
same,MIC50,Enterococcus faecalis,2 µg/mL
same,MIC90,Enterococcus faecalis,> 16 µg/mL
same,MIC50,Enterococcus faecium,> 16 µg/mL
same,MIC90,Enterococcus faecium,> 16 µg/mL
